Source: ChEMBL document CHEMBL3124822, “Discovery of a rapidly metabolized, long-acting β(2) adrenergic receptor agonist with a short onset time incorporating a sulfone group suitable for once-daily dosing” (J Med Chem, 2014)

Tests used:
[1] = biological target: Beta-3 adrenergic receptor (Homo sapiens, UniProt P13945); test: Agonist activity at human beta3 adrenoceptor transfected in CHO cells assessed as cyclic AMP accumulation after 45 mins by fluorescence polarization assay; type: cell-based
[2] = biological target: Beta-1 adrenergic receptor (Homo sapiens, UniProt P08588); test: Agonist activity at human beta1 adrenoceptor transfected in CHO cells assessed as cyclic AMP accumulation after 45 mins by fluorescence polarization assay; type: cell-based
[3] = biological target: Beta-2 adrenergic receptor (Homo sapiens, UniProt P07550); test: Agonist activity at human beta2 adrenoceptor transfected in CHO cells assessed as cyclic AMP accumulation after 45 mins by fluorescence polarization assay; type: functional, cell-based
[4] = Oral absorption in Han Wistar rat at 2 mg/kg up to 7 hrs by LC-MS/MS analysis; type: ADME, organism-based; design: dose 2 mg/kg; details: in vivo, read-out: Fa
Method in brief: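 Rat oral absorption from hepatic portal vein plasma, corrected for systemic circulation levels, after β-glucuronidase treatment of samples (deconjugated HPV model). Expressed as h·ng/mL.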

[5] = Stability of the compound in solid state; type: physicochemical
[6] = Stability of the compound in solution state; type: physicochemical
[7] = Plasma concentration in Sprague-Dawley rat at 1261 ug/kg/day measured on day 7 by 7-day snout-only inhalation assay; type: ADME; details: inhaled, 1.261 mg/kg
Method in brief: (§1)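 Sprague–Dawley male rats exposed snout-only to a dry powder formulation of the 4-biphenylsulfonic acid salt for 7 days at 181, 344, 703 and 1261 (μg/kg)/day (measured aerosol 5.1, 9.8, 19.9, 35.7 μg/L). Assessed clinically, with body weight, hematology, biochemistry and respiratory tract evaluation. Plasma exposure measured on day 7 as ng·h/mL.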

Rattus norvegicus [8] = test: Toxicity in Sprague-Dawley rat assessed as minimal irritancy in laryngeal region at 703 to 1261 ug/kg/day by 7-day snout-only inhalation assay; type: organism-based; details: in vivo, inhaled_or_intranasal; method in brief: as §1
Rattus norvegicus [9] = test: Toxicity in Sprague-Dawley rat assessed as body weight change at 181 to 1261 ug/kg/day by 7-day snout-only inhalation assay; type: organism-based; details: in vivo, inhaled_or_intranasal; method in brief: as §1
Rattus norvegicus [10] = test: Toxicity in Sprague-Dawley rat at 181 to 1261 ug/kg/day by 7-day snout-only inhalation assay; type: organism-based; details: in vivo, inhaled_or_intranasal; method in brief: as §1
L5178Y [11] = test: Genotoxicity against mouse L5178Y cells in presence of rat liver metabolic activation system; type: toxicity, cell-based
Method in brief: (§2)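 Acetate and 4-biphenylsulfonate salts screened in Ames and mouse lymphoma L5178Y assays, with and without a rat liver metabolic activation system.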

L5178Y [12] = test: Genotoxicity against mouse L5178Y cells; type: toxicity, cell-based; method in brief: as §2
Rattus norvegicus [13] = test: Toxicity in Sprague-Dawley rat assessed as hematology at 181 to 1261 ug/kg/day by 7-day snout-only inhalation assay; type: organism-based; details: in vivo, inhaled_or_intranasal; method in brief: as §1
Salmonella typhimurium [14] = test: Genotoxicity in Salmonella typhimurium by Ames assay in presence of rat liver metabolic activation system; type: toxicity, organism-based; details: salmonella enterica subsp. enterica serovar typhimurium; method in brief: as §2
Salmonella typhimurium [15] = test: Genotoxicity in Salmonella typhimurium by Ames assay; type: toxicity, organism-based; details: salmonella enterica subsp. enterica serovar typhimurium; method in brief: as §2
[16] = Solubility of the compound in water; type: physicochemical
Rattus norvegicus [17] = test: Toxicity in Sprague-Dawley rat assessed as minimal irritancy in nasal cavity at 703 to 1261 ug/kg/day by 7-day snout-only inhalation assay; type: organism-based; details: in vivo, inhaled_or_intranasal; method in brief: as §1
Cavia porcellus [18] = test: Bronchodilatory activity in guinea pig assessed as duration of action of inhibition of histamine-induced bronchoconstriction at EC90 administered via nebulization 2 mins prior to histamine challenge; type: functional
Method in brief: (§3)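 Conscious guinea pigs, n = 24 per group, given test agonist as a nebulized solution in dimethylacetamide–saline vehicle (2 min nebulization) before histamine (10 mM, nebulized 1.3 min) in a whole-body plethysmograph. PenH recorded for 15 min as index of airway obstruction. Dose expressed as nebulizer concentration; duration taken as time to 50% recovery.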

Cavia porcellus [19] = test: Bronchodilatory activity in guinea pig assessed as inhibition of histamine-induced bronchoconstriction administered via nebulization 2 mins prior to histamine challenge; type: functional; method in brief: as §3

Sequence of Beta-3 adrenergic receptor (P13945 whole entry): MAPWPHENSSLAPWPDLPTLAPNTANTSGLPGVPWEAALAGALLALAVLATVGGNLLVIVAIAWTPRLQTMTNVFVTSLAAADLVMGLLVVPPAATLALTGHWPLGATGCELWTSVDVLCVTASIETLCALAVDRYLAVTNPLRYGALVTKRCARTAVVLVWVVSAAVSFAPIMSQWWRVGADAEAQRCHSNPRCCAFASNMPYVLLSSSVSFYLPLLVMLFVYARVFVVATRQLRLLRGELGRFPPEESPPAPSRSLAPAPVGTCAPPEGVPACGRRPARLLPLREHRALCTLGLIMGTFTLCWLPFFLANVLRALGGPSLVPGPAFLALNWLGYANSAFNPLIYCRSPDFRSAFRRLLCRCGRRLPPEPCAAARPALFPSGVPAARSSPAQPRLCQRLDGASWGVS
Sequence of Beta-1 adrenergic receptor (P08588 whole entry): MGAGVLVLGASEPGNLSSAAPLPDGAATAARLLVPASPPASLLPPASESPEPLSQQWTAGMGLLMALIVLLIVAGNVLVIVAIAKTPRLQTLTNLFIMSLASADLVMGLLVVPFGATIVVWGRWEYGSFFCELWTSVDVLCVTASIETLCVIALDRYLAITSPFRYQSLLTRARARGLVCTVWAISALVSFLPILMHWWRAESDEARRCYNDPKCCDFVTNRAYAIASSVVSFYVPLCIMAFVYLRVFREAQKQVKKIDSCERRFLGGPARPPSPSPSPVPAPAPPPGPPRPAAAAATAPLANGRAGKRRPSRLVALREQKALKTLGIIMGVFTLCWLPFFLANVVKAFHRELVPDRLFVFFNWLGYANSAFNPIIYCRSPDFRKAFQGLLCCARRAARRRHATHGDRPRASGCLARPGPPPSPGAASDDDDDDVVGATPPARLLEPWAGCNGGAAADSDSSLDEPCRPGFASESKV
Sequence of Beta-2 adrenergic receptor (P07550 whole entry): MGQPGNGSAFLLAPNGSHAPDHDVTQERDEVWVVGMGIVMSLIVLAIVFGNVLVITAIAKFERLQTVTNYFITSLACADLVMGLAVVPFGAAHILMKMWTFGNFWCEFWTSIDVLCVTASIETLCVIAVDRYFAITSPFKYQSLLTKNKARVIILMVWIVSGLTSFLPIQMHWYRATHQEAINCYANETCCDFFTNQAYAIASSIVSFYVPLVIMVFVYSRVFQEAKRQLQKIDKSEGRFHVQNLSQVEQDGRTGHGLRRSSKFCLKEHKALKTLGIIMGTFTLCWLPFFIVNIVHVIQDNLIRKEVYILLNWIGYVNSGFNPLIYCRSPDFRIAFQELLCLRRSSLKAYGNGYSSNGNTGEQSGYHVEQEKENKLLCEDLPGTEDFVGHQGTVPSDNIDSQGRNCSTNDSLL

SMILES | EC50 [1] [nM] | EC50 [2] [nM] | EC50 [3] [nM] | further results
O=S1(=O)CCc2ccc(CCCCOCCCCCCNC[C@H](O)c3ccc(O)c(CO)c3)cc21 | 2000 | 2000 | 7.94 | –
OCc1cc(C(O)CNCCCCCCOCCCCc2ccccc2)ccc1O (configuration not stated) [SALMETEROL] | – | – | – | AUC at 7 h [4]: 252 ng·h/mL
O=S1(=O)CCCc2ccc(CCCCOCCCCCCNC[C@H](O)c3ccc(O)c(CO)c3)cc21 | 2510 | 2000 | 39.8 | –
O=S(=O)(O)c1ccc(-c2ccccc2)cc1.O=S(=O)(c1cccc(CCCCOCCCCCCNC[C@H](O)c2ccc(O)c(CO)c2)c1)C1CCCC1 | – | – | – | Stability [5]: Stable; Stability [6]: Unstable; AUC [7]: 146 ng·h/mL; Activity (Rattus norvegicus [8]): Non-toxic; Activity (Rattus norvegicus [9]): Non-toxic; Activity (Rattus norvegicus [10]): Non-toxic; Activity (L5178Y [11]): Non-toxic; Activity (L5178Y [12]): Non-toxic; Activity (Rattus norvegicus [13]): Non-toxic; Activity (Salmonella typhimurium [14]): Non-toxic; Activity (Salmonella typhimurium [15]): Non-toxic; solubility [16]: < 10 µg/mL; Activity (Rattus norvegicus [17]): Non-toxic
O=S(=O)(c1cccc(CCCCOCCCCCCNC[C@H](O)c2ccc(O)c(CO)c2)c1)C1CC=CC1 | 398 | 501 | 1 | –
Cc1cc(CCCCOCCCCCCNC[C@H](O)c2ccc(O)c(CO)c2)cc(S(=O)(=O)C2CCCC2)c1 | 316 | 158 | 0.501 | –
O=S(=O)(c1cccc(CCCCOCCCCCCNC[C@H](O)c2ccc(O)c(CO)c2)c1)C1CCCCC1 | 251 | 251 | 1.58 | –
CS(=O)(=O)c1ccc(CCCCOCCCCCCNC[C@H](O)c2ccc(O)c(CO)c2)cc1 | 3980 | 6310 | 20 | –
CC(=O)O.OCc1cc(C(O)CNCCCCCCOCCCCc2ccccc2)ccc1O (configuration not stated) | – | – | – | Time (Cavia porcellus [18]): 13 h; EC90 (Cavia porcellus [19]): 50000 nM
O=S(=O)(c1ccc(CCCCOCCCCCCNC[C@H](O)c2ccc(O)c(CO)c2)cc1)C1CCCC1 | 398 | 1000 | 31.6 | –
